pKi: −log10 of the molar value.
What was measured:
[1] = Thermodynamic solubility in pH 7.4 PBS buffer incubated for 16 hrs by UV-absorption spectroscopy; type: physicochemical; details: pH 7.4, 16 h
How it was run: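 A standard curve per compound was built from UV absorbance of acetonitrile dilutions (500 to 0.9 μM, DMSO held at 0.5%) made from DMSO stock. For the sample, 1 mg compound in 1 mL PBS pH 7.4 was stirred at 500 rpm for 16 h at room temperature, then equilibrated 30 min and passed through a 0.2 μm filter. Filtrate UV absorbance was read on a plate reader and solubility extrapolated from the curve.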

[2] = Stability in mouse liver microsomes assessed as parent compound remaining at 10 uM in presence of NADPH incubated for 60 mins at 37 degC by UPLC/MS analysis; type: ADME, Microsome; details: 1 h
How it was run: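 Mouse liver microsomes at 0.4 mg/mL with NADPH cofactor in phosphate buffer (0.5 M), compound at 10 μM, verapamil control. T0 sample quenched at once; others shaken 60 min at 37 °C, then stopped with 2 volumes ice-cold acetonitrile. After centrifugation, parent quantified by UPLC/MS in SRM mode. % remaining = (conc at 60 min / conc at 0 min) ×100. Duplicate runs, mean reported.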

[3] = biological target: Sigma intracellular receptor 2 (Homo sapiens, UniProt Q5BJF2); assay: Displacement of [3H]-DTG from sigma2 receptor (unknown origin) after 120 mins in presence of sigma1 […] (+)-SKF10047 by microbeta scintillation counting method; details: for Ki: read-out: pKi (converted)
Sequence of Sigma intracellular receptor 2 (Q5BJF2 whole entry): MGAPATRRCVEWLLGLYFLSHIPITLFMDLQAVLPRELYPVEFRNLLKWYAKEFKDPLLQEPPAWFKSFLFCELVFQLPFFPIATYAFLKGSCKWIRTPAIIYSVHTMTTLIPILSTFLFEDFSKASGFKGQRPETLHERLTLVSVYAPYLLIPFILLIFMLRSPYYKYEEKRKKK
How it was run: (§1)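 Radioligand binding run by an external screening program; sigma-1 tracer [3H]-pentazocine, sigma-2 tracer [3H]-DTG. Each compound first tested at a single 10 μM concentration. Those giving >50% inhibition were then titrated over a dose range to derive pKi.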

Homo sapiens = organism: Homo sapiens; assay: Selectivity for sigma1 receptor (unknown origin) over sigma2 receptor (unknown origin)
[4] = Displacement of [3H]-DTG from sigma2 receptor in guinea pig brain membranes after 120 mins in presence of sigma1 […] (+)-SKF10047 by microbeta scintillation counting method; type: cell membranes, Cavia porcellus
[5] = biological target: T1, Sigma non-opioid intracellular receptor 1 (Homo sapiens, UniProt Q99720); assay: Displacement of [3H]-(+)-pentazocine from sigma1 receptor (unknown origin) expressed in HEK293 cell membranes after 120 mins by microbeta scintillation counting method; how it was run: as §1
T1 sequence (Q99720 whole entry): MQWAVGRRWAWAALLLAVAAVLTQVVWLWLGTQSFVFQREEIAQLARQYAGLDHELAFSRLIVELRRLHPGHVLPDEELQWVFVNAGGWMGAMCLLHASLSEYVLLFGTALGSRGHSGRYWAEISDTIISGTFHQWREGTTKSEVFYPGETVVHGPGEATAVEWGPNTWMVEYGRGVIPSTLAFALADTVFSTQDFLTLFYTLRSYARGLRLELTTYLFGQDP

[6] = biological target: T1, Sigma non-opioid intracellular receptor 1; assay: Displacement of [3H]-(+)-pentazocine from recombinant human sigma1 receptor expressed in HEK293 cell membranes after 120 mins by microbeta scintillation counting method

SMILES | pKi [5] | Ki [3] | other results
O=C(c1c2c(nn1-c1ccc(F)cc1)CCC(NCc1ccc(F)cc1)C2)N1CCCCC1 (stereo unspecified) | – | – | Therm solubility [1]: 110 µM; Stability [2]: 25%; pKi ([3]; read-out: Ki): < 5.00; Selectivity ratio (Homo sapiens): > 500
CC(C)=CCN1CC[C@]2(C)c3cc(O)ccc3C[C@H]1[C@H]2C [(+)-PENTAZOCINE] | – | – | pKi [4]: 5.81
O=C(c1c2c(nn1-c1ccccc1)CCC(NCc1ccc(F)cc1)C2)N1CCCCC1 (stereo unspecified) | 7.50 | 158 nM | Therm solubility [1]: 508 µM; Stability [2]: 7%
Cc1ccccc1NC(=N)Nc1ccccc1C [DITOLYLGUANIDINE] | – | – | pKi [4]: 7.55
O=C(c1c2c(nn1-c1ccccc1)CCC(NCc1ccccc1)C2)N1CCCCC1 (stereo unspecified) | 7.40 | 126 nM | –
CCCn1nc(C(=O)N(C)C)c2c1CCC(NCc1ccc(F)cc1)C2 (stereo unspecified) | – | 2000 nM | Therm solubility [1]: 1780 µM; Stability [2]: 21%
O=C(c1c2c(nn1-c1ccc(F)cc1)CCC(NCCc1ccncc1)C2)N1CCCCC1 (stereo unspecified) | 7.00 | – | Stability [2]: 21%
c1ccc(OCc2cc(OC[C@@H]3CCCN3)no2)cc1 | – | – | pKi [6]: 8.39; pKi [4]: 5.88
NC(=O)c1ccc(-n2nc3c(c2C(=O)N2CCCCC2)CC(NCCc2ccccc2)CC3)cc1 (stereo unspecified) | 6.20 | – | –
CCCn1nc(C(=O)N(C)C)c2c1CCC(NCCc1ccc(C(F)(F)F)cc1)C2 (stereo unspecified) | 5.60 | 631 nM | –
O=C(c1nn(-c2ccccc2)c2c1CC(NCCc1cccc(O)c1)CC2)N1CCCCC1 (stereo unspecified) | 6.70 | – | –
Clc1ccc(Cn2cc(NCCN3CCOCC3)nn2)cc1Cl | – | – | pKi [4]: < 5.00
O=C(c1c2c(nn1-c1ccccc1)CCC(NCCc1ccc(C(F)(F)F)cc1)C2)N1CCCCC1 (stereo unspecified) | 6.70 | – | –
O=C(c1c2c(nn1-c1ccccc1)CCC(NCCc1ccc3c(c1)OCO3)C2)N1CCCCC1 (stereo unspecified) | 7.20 | 31.6 nM | Therm solubility [1]: 655 µM; Stability [2]: 24%
O=C(c1nn(Cc2ccccc2)c2c1CC(NCc1ccc(F)cc1)CC2)N1CCCCC1 (stereo unspecified) | 6.60 | – | –
O=C(c1nn(-c2ccccc2)c2c1CC(NCc1ccccc1)CC2)N1CCCCC1 (stereo unspecified) | 6.20 | 501 nM | Therm solubility [1]: 1570 µM; Stability [2]: 0.3%
Cc1nc(-c2ccc(Cl)cc2)nc(OCCCN2CCCCC2)c1Cl | – | – | pKi [6]: 8.96; pKi [4]: 5.85
CCCn1nc(C(=O)N2CCCCC2)c2c1CCC(NCCc1ccc(O)cc1)C2 (stereo unspecified) | – | 251 nM | –
O=C(c1nn(-c2ccccc2)c2c1CC(NCCc1ccc3c(c1)OCO3)CC2)N1CCCCC1 (stereo unspecified) | 6.30 | 316 nM | –
O=C(c1nn(-c2ccccc2)c2c1CC(NCCc1ccc(C(F)(F)F)cc1)CC2)N1CCCCC1 (stereo unspecified) | 6.50 | – | –
CCCn1nc(C(=O)N(C)C)c2c1CCC(NCCc1ccc3c(c1)OCO3)C2 (stereo unspecified) | 6.30 | 398 nM | –
O=C(c1nn(-c2ccccc2)c2c1CC(NCCc1ccc(F)cc1)CC2)N1CCCCC1 (stereo unspecified) | 6.90 | 100 nM | –
O=C(c1c2c(nn1-c1ccc(O)cc1)CCC(NCCc1ccccc1)C2)N1CCCCC1 (stereo unspecified) | 6.50 | 251 nM | –
